CYP2C19 inhib: inhibitors of human CYP2C19 | P33261 | CYP2C19 Supersomes, luciferin-H EGE luminescence, 30 min | inhibition, % at 5 µM | 96,000 tested, 21% active | AID 778;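 active = CYP2C19 inhibition above a set limit at 5 µM in the primary screen, cut at about 50% in these data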
Target sequence (P33261 whole entry, looked up): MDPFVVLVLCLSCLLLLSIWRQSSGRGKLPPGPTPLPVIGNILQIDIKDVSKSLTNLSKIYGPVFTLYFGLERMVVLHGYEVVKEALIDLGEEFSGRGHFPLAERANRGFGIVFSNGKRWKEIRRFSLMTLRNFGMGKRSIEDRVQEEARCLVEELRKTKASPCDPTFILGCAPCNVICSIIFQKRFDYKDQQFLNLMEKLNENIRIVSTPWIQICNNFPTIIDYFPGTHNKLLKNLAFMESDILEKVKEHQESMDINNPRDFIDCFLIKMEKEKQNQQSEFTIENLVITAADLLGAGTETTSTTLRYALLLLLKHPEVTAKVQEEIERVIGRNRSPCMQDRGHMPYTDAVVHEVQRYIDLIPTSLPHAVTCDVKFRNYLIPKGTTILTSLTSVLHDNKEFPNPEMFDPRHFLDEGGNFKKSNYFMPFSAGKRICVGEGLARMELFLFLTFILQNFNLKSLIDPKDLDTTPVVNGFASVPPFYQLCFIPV
HIV Rev-RRE inh: disrupts HIV-1 Rev binding to RRE RNA. P05866. Rev peptide-RRE RNA binding, FRET. inhibition, % at 8 µM. 97,000 tested, 0.79% active. AID 704;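 active = inhibition above the screen-wide mean plus 3 SD, cut at about 35% in these data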
Target sequence (P05866 whole entry, looked up): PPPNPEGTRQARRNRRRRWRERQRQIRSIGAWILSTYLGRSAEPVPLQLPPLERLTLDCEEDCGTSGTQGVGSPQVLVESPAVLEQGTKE
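Test system: Cy5-tagged RRE RNA duplex with fluorescein-tagged Rev peptide | Read-out: % inhibition of FRET ratio versus controls | Probe or stimulus: Labelled Rev peptide | Incubation: 5 min RNA-compound premix plus 15 min binding step, 25 °C | Technique: FRET fluorescence readout | Benchmarks: DMSO low control, neomycin B high control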
CYP2C9 inhib: blocks human cytochrome P450 2C9. P11712. CYP2C9 Supersomes, luciferin-H conversion, luminescence. inhibition, % at 5 µM. 96,000 tested, 20% active. AID 777;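 active = blocking of liver enzyme CYP2C9 beyond about 50% at 5 µM, limit read from the data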
Cav32 inh: human Cav3.2 channel inhibition, primary screen. O95180. Cav3.2-expressing cells, Fluo-4 calcium fluorescence FDSS; stronger effect = lower value. B-score at 10 µM. 100,000 tested, 4% active. AID 449739;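 active = single-dose well whose peak fluorescence ratio is a statistical outlier from its plate by either plate-standardised score or position-corrected B-score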
CYP2C19 act: cytochrome P450 2C19 (human) activation. P33261. recombinant CYP2C19, luciferin-H EGE luminescence; stronger effect = higher value; 0 = fully inhibited enzyme, 1 = untreated enzyme. activation factor at 5 µM. 96,000 tested, under 10 active;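 active = activation factor of at least 2 at 5 µM in the primary screen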
CYP2C9 activ: increases human cytochrome P450 2C9 activity. P11712. recombinant CYP2C9, luciferin-H conversion, luminescence; stronger effect = higher value; factor 1 = untreated enzyme, 0 = blocked. activation factor at 5 µM. 96,000 tested, 1.4% active;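 active = activation factor of 2 or more for CYP2C9 at a 5 µM dose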
Each line names hits and unclear results; the compound was inactive in the other large screens. This is a sample that favours compounds with a hit; in the whole collection about 27% have one here.

COc1ccc(NC(=O)Nc2cccc(C)n2)cc1	Cav32 inh -4.24 (no result: HIV Rev-RRE inh)
COc1ccc(Cc2nnc(SCC(=O)c3ccccc3)o2)cc1	CYP2C19 inhib 77, CYP2C9 inhib 79
O=C1OCC2=C1C(c1ccc(F)cc1)Sc1ccccc1N2 (configuration not stated)	CYP2C19 inhib 76.6, CYP2C9 inhib 75.2
CC(=O)C[C@H]1c2ccccc2S(=O)(=O)N1c1ccccc1	none (no result: CYP2C19 inhib, HIV Rev-RRE inh, CYP2C9 inhib, CYP2C19 act, CYP2C9 activ)
O=c1c2ccccc2nc2n1CCC2O (configuration not stated)	none (no result: CYP2C19 inhib, HIV Rev-RRE inh, CYP2C9 inhib, CYP2C19 act, CYP2C9 activ)
CCCCNC(=O)[C@@H]1CC=C[C@@H]2CCN(Cc3ccc(Cl)c(Cl)c3)C(=O)[C@@H]21	none (no result: CYP2C19 inhib, HIV Rev-RRE inh, CYP2C9 inhib, CYP2C19 act, CYP2C9 activ)
CCCCNS(=O)(=O)c1ccc(OC)cc1	none
COc1cc(NC(=O)c2cnn3c(C)cc(C)nc23)c(OC)cc1Cl	none
COC(=O)c1ccc(COC(=O)c2ccc(-n3cnnn3)cc2)o1	CYP2C9 inhib 63.5
COc1cccc(C2C(C#N)=C(N)Oc3cc(C)n(Cc4ccco4)c(=O)c32)c1 (configuration not stated)	none
Cc1c(C(=O)NCCSCc2ccc(Cl)cc2Cl)cccc1[N+](=O)[O-]	none
CCOCCn1c(CN2CCOCC2)nc2c1c(=O)[nH]c(=O)n2C	none (no result: CYP2C19 inhib, HIV Rev-RRE inh, CYP2C9 inhib, CYP2C19 act, CYP2C9 activ)
O=C(Nc1nc2ccccc2n1CCOc1ccccc1)c1ccco1	CYP2C19 inhib 58 (no result: Cav32 inh)
CCCCn1c(-c2csc3ccccc23)n[nH]c1=S	CYP2C19 inhib 97, CYP2C9 inhib 89 (no result: Cav32 inh)
O=C1CSC(c2cn(-c3ccccc3)nc2-c2cc3ccccc3oc2=O)N1Cc1ccccc1 (configuration not stated)	none
CN(C)c1ccc(CN(C(=O)C2COc3ccccc3O2)C2CCS(=O)(=O)C2)cc1 (configuration not stated)	CYP2C19 inhib 94, CYP2C9 inhib 65
CC(=O)c1cccc(OCCN2C(=O)NC(C)(C)C2=O)c1	CYP2C9 inhib 50
O=C(Nc1nc2ccc(F)cc2s1)C1CCCO1 (configuration not stated)	none
CCN(c1ccccc1)S(=O)(=O)c1ccc(OCC(=O)Nc2cc(C)on2)cc1	CYP2C9 inhib 66.6
CC1CCC(NC(=O)c2ccc3nc[nH]c3c2)CC1 (configuration not stated)	none
COc1ccccc1NC(=O)N(Cc1ccco1)Cc1cc2cccc(C)c2[nH]c1=O	CYP2C19 inhib 90, CYP2C9 inhib 82
Cc1nnc(OC(C)C)c2nn(-c3ccccc3F)c(C)c12	CYP2C19 inhib 51, CYP2C9 inhib 89
O=C(COC(=O)C12CC3CC(CC(O)(C3)C1)C2)N1CCN(S(=O)(=O)c2ccc(Cl)cc2)CC1	none (no result: CYP2C19 inhib, CYP2C9 inhib, CYP2C19 act, CYP2C9 activ)
COc1ccc(N2CCN(C(=O)c3ccc(NS(=O)(=O)c4ccccc4)cc3)CC2)cc1	none (no result: CYP2C19 inhib, CYP2C9 inhib, CYP2C19 act, CYP2C9 activ)
CCCCNC(=O)c1ccc(CNc2c(N3CCC(C(=O)OCC)CC3)c(=O)c2=O)cc1	none (no result: CYP2C19 inhib, CYP2C9 inhib, CYP2C19 act, CYP2C9 activ)
COC(=O)C1=C(C)N(CCCCCC(=O)O)C(=O)NC1c1ccccc1 (configuration not stated)	none (no result: CYP2C19 inhib, HIV Rev-RRE inh, CYP2C9 inhib, CYP2C19 act, CYP2C9 activ)
CN(C(=O)CSc1nc2c(c(=O)[nH]1)CCCC2)C1CCCCC1	CYP2C9 inhib 69
COc1ccccc1N1CCN(C(=O)c2cc(-c3cccc(Cl)c3)on2)CC1	none
CCOc1nc(C)ccc1-c1noc(-c2ccncc2)n1	none (no result: CYP2C19 inhib, CYP2C9 inhib, CYP2C19 act, CYP2C9 activ)
CCOc1cc(C(=O)N2CCC(CC3CC(c4ccccc4)=NO3)(C(=O)NCc3ccc(OC)cc3)CC2)cc(OCC)c1OCC (configuration not stated)	none (no result: CYP2C19 inhib, HIV Rev-RRE inh, CYP2C9 inhib, CYP2C19 act, CYP2C9 activ)
O=C(CN1C(=O)COc2ccccc21)N(CCCN1CCOCC1)CC1CC=CCC1 (configuration not stated)	none (no result: HIV Rev-RRE inh)
N#C/C(=C\c1ccc(Cl)cc1Cl)c1n[nH]c(Cn2cncn2)n1	CYP2C19 inhib 61, CYP2C9 inhib 78
CC(C)CNC(=O)C1CCN(c2ccc(S(=O)(=O)N3CCOCC3)cc2Cl)CC1	CYP2C9 inhib 55.7 (no result: HIV Rev-RRE inh)
COc1ccc(C(=O)CSc2nc(SC)ns2)cc1OC	CYP2C19 inhib 62.0
COc1cccc(CN2C(=O)C3(C(C#N)=C(N)OC4=C3C(=O)CCC4)c3ccccc32)c1 (configuration not stated)	CYP2C9 inhib 66
COc1cc(C)c(C(N)=O)c(OC)n1	none (no result: HIV Rev-RRE inh)
CC1(C)NC(=O)N(CCOc2ccc3c(c2)CCC3)C1=O	CYP2C19 inhib 72 (no result: HIV Rev-RRE inh)
COc1ccccc1C1C(C#N)=C(N)Oc2cc(C)n(CCCn3ccnc3)c(=O)c21 (configuration not stated)	CYP2C19 inhib 90, CYP2C9 inhib 100
CC(=O)N1CCCc2cc(S(=O)(=O)NC(C(=O)NC(C)c3ccccc3)C(C)C)ccc21 (configuration not stated)	none
CCn1c(SCC(=O)Nc2nc(-c3ccccc3)cs2)nnc1-c1ccccc1O	CYP2C19 inhib 89, CYP2C9 inhib 95 (no result: Cav32 inh)
COc1ccc(-c2cc(C(=O)Oc3ccc([N+](=O)[O-])cc3)c3ccccc3n2)cc1	none
O=C(COC(=O)c1cccc(S(=O)(=O)N2CCOCC2)c1)Nc1ncc(C(F)(F)F)cc1Cl	none
Cc1ccccc1Nc1nnc(SCc2cc(=O)n3ccsc3n2)s1	none
CCn1c(SCC(=O)C(C)(C)C)nnc1-c1ccccc1OC	none
CCN(CC)S(=O)(=O)c1ccc(Cl)c(C(=O)OC)c1	CYP2C9 activ 2.1
COc1cccc(C(=O)Oc2c(CN3CCOCC3)cc(Cl)c3cccnc23)c1	CYP2C19 inhib 62.8, CYP2C9 inhib 91.1
O=C(CCn1nnc2ccccc21)Nc1nnc(-c2ccccc2F)s1	CYP2C9 inhib 56
CCC1=C(OC(=O)N(CC)CC)N2C(=O)OC(=NCC3CC3)[C@]2(Cc2ccccc2)[C@H]2C1=CC[C@H]1C(=O)N(c3ccccc3)C(=O)[C@H]12	none (no result: CYP2C19 inhib, HIV Rev-RRE inh, CYP2C9 inhib, CYP2C19 act, CYP2C9 activ)
C[C@H](NC(=O)OCc1ccccc1)c1nnc([C@H](C)NC(=O)OCc2ccccc2)o1	none (no result: CYP2C19 inhib, HIV Rev-RRE inh, CYP2C9 inhib, CYP2C19 act, CYP2C9 activ)
CCOC(=O)CSc1nc2cc(C)ccc2cc1C#N	none
CS(=O)(=O)N1N=C(c2ccc3nccnc3c2)CC1c1ccccc1 (configuration not stated)	none
Cc1ccc(C)c(N2CCN(C(=O)CNS(=O)(=O)c3cccs3)CC2)c1	CYP2C19 inhib 54.2, CYP2C9 inhib 50.2
Cc1ccc(NC(=O)c2ccc(-n3cncn3)c([N+](=O)[O-])c2)cc1	CYP2C19 inhib 100, CYP2C9 inhib 91
Cc1cc(C)c2c(=O)[nH]c(SCC(=O)NCCc3ccccc3)nc2n1	none (no result: CYP2C19 inhib, CYP2C9 inhib, CYP2C19 act, CYP2C9 activ)
CCN1C(=O)c2cccc3c(S(=O)(=O)Nc4c(C)n(C)n(-c5ccccc5)c4=O)ccc1c23	CYP2C9 inhib 58
Cc1ccc(C)c(C(=O)CN2C3=NCCCN3c3ccccc32)c1	none
CCOC(=O)c1cnc(SCc2ccccc2)nc1N	none
O=S(=O)(c1cccc2cccnc12)N1CCN(Cc2ccc3c(c2)OCO3)CC1	CYP2C9 activ 2.5
c1ccc(Cc2nnc3sc(-c4cccs4)nn23)cc1	CYP2C19 inhib 59.9, CYP2C9 inhib 54.8
COc1ccc(C2Nc3ccccc3C(=O)N2c2ccc(C)cc2)cc1Cn1nnc2ccccc21 (configuration not stated)	CYP2C19 inhib 51, CYP2C9 inhib 81
Cc1cccc(C2Nc3ccccc3C(=O)N2c2ccc(F)cc2)n1 (configuration not stated)	none (no result: CYP2C19 inhib, CYP2C9 inhib, CYP2C19 act, CYP2C9 activ)
Cc1oc2c(CN3CCOCC3)c(O)ccc2c(=O)c1-c1ccc(Br)cc1	CYP2C9 inhib 54
CCCCn1c(-c2nn(C)c(C)c2Cl)n[nH]c1=S	none
CN(C)c1ccc(NC(=O)CCCc2ccccc2)cc1	CYP2C19 inhib 100 (no result: Cav32 inh)
N#CCCCCn1c(-c2cncs2)nc2ccccc21	CYP2C19 inhib 56
C/C=C\C=C\C(=O)N1CC2(CC(c3cccc(NC(=O)CC(c4ccccc4)c4ccccc4)c3)=NO2)C[C@H]1C(N)=O (some centres not stated)	none (no result: CYP2C19 inhib, HIV Rev-RRE inh, CYP2C9 inhib, CYP2C19 act, CYP2C9 activ)

Source: PubChem
